Activity, EC50 and Ki data for 47 compounds are collected here from ChEMBL document CHEMBL1145544, “Probing distal regions of the A2B adenosine receptor by quantitative structure-activity relationship modeling of known and novel agonists” (J Med Chem, 2008).

For orientation: EC50 means the concentration that produces a half-maximal response. What is called Ki is a measure of affinity in units of concentration, obtained from inhibition or displacement.

Assay [1] concerns the target T1, Adenosine receptor A2a (Homo sapiens, UniProt P29274). In words: Displacement of [3H]CGS-21680 from human adenosine A2A receptor expressed in HEK293 cells at 10 uM. The assay is classed as cell-based. The gist of the method:
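HEK293 membranes expressing receptor; [3H]CGS21680 final 10 nM in 50 mM Tris-HCl pH 7.4, 10 mM MgCl2, 1 h at 25 °C; nonspecific defined by 10 μM NECA; filtration, scintillation counting; percent displacement recorded at single 10 μM concentration.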

In assay [2] the target is T2, Adenosine receptor A1 (Homo sapiens) (UniProt P30542).
T2 sequence (whole entry): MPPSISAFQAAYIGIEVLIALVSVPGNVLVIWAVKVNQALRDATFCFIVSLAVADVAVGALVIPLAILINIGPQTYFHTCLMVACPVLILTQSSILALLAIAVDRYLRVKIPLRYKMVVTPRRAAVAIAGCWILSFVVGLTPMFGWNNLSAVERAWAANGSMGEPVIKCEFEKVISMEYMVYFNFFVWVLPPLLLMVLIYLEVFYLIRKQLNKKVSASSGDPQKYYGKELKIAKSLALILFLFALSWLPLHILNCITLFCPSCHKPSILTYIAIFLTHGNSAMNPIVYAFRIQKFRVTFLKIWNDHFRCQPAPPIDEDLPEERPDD
In words: Displacement of [3H]CCPA from human adenosine A1 receptor expressed in CHO cells at 10 uM. It is filed as cell-based. In a few lines: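 CHO membranes expressing receptor; [3H]CCPA final 1.0 nM, Tris-HCl 50 mM pH 7.4 with 10 mM MgCl2, 1 h at 25 °C; nonspecific with 10 μM NECA; filtration and scintillation counting; percent displacement at single 10 μM test concentration.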
For orientation: Loss of bound radioactivity is the signal in a displacement assay; it reports binding, not function.

Another assay deals with T3, Adenosine receptor A2b (Homo sapiens, UniProt P29275).
T3 sequence (P29275 whole entry): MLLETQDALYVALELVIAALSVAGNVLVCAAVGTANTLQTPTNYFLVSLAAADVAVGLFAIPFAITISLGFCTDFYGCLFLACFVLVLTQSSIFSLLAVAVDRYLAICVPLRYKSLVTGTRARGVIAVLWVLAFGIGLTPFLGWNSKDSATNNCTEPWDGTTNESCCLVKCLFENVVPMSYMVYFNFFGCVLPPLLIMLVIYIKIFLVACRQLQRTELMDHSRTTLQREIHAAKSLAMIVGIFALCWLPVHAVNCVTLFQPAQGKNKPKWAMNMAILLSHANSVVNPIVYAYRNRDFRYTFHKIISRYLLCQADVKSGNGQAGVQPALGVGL
Kind of assay: Agonist activity at human adenosine A2B receptor expressed in CHO cells assessed as stimulation of adenylate cyclase. It is filed as functional, cell-based. The gist of the method:
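Stably transfected CHO cells; cAMP accumulation quantified by enzyme immunoassay kit per manufacturer's manual; EC50 derived.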

Assay [3] has as its target T4, Adenosine receptor A2b (Homo sapiens) (UniProt P29275).
T4 sequence (whole entry): T3 sequence (P29275 whole entry)
Kind of assay: Agonist activity human adenosine A2B receptor expressed in CHO cells assessed as stimulation of adenylate cyclase relative to NECA. It is filed as functional, cell-based. The gist of the method:
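Stably transfected CHO cells; cAMP accumulation by enzyme immunoassay kit. Relative potency computed as pEC50(compound) minus pEC50(NECA) determined in the same publication.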

The target in assay [4] is T1, Adenosine receptor A2a. In words: Displacement of [3H]CGS-21680 from human adenosine A2A receptor expressed in HEK293 cells. The assay is classed as cell-based.
The target of the next assay is T5, Adenosine receptor A1 (Homo sapiens, UniProt P30542).
T5 sequence (P30542 whole entry): T2 sequence (whole entry)
In words: Displacement of [3H]CCPA from human adenosine A1 receptor expressed in CHO cells. The assay is classed as cell-based.

T1 sequence (P29274 whole entry): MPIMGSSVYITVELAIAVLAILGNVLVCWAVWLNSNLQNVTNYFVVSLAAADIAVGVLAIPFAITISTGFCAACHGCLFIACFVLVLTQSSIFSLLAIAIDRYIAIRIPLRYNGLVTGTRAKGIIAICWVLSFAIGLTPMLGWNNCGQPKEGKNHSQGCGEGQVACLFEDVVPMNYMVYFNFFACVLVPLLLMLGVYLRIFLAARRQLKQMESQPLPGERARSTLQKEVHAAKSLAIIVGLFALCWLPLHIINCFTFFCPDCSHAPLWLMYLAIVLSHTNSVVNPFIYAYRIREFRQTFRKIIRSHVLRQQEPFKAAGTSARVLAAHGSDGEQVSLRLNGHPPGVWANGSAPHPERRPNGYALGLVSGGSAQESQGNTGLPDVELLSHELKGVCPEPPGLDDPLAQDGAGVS

Turning to `O=C(NNc1nc(OCCc2c[nH]c3cc(Br)ccc23)nc2c1ncn2[C@@H]1O[C@H](CO)[C@@H](O)[C@H]1O)c1ccco1`, the Activity on Adenosine receptor A2a [1] was 40%; in assay [2], 29%; in assay [3], -0.315. The EC50 at Adenosine receptor A2b stood at 289 nM.
As for `NNc1nc(OCCc2c[nH]c3cc(Br)ccc23)nc2c1ncn2[C@@H]1O[C@H](CO)[C@@H](O)[C@H]1O`, the inhibition constant (Ki) came out at 2050 nM on Adenosine receptor A2a [4] and 350 nM on Adenosine receptor A1. Further, on Adenosine receptor A2b, the concentration giving a half-maximal response (EC50) is 174 nM. Moreover, in assay [3], the Activity is -0.0944.
On to `CCNC(=O)[C@H]1O[C@@H](n2cnc3c(Nc4ccc(OCC(=O)NCc5ccccc5)cc4)ncnc32)[C@H](O)[C@@H]1O`, for which the Activity in assay [3] was determined as 0.014.
`CCCCC#Cc1nc(N)c2ncn([C@@H]3O[C@H](CO)[C@@H](O)[C@H]3O)c2n1`: the Activity in assay [3] is -1.62.
For the compound `Nc1nc(OCCc2c[nH]c3ccc(Cl)cc23)nc2c1ncn2[C@@H]1O[C@H](CO)[C@@H](O)[C@H]1O`, the Activity in assay [3] was -1.19.
Same read-out and setting: in the case of `Nc1nc(OCCc2cccc3ccccc23)nc2c1ncn2[C@@H]1O[C@H](CO)[C@@H](O)[C@H]1O` it was -1.01.
`CCNC(=O)[C@H]1O[C@@H](n2cnc3c(Nc4ccc(OCC(=O)Nc5ccc(OC)c(OC)c5)cc4)ncnc32)[C@H](O)[C@@H]1O`: the Activity in assay [3] was 0.533.
In the case of `CCNC(=O)[C@H]1O[C@@H](n2cnc3c(NNC(=O)c4ccc(C)[nH]4)nc(Cl)nc32)[C@H](O)[C@@H]1O`, the Activity in assay [3] is -0.039.
`CCNC(=O)[C@H]1O[C@@H](n2cnc3c(NNC(=O)c4ccc(C)o4)ncnc32)[C@H](O)[C@@H]1O`: the Activity in assay [3] was -0.152.
For the compound `CCNC(=O)[C@H]1O[C@@H](n2cnc3c(NNC(=O)c4ccc[nH]4)nc(Cl)nc32)[C@H](O)[C@@H]1O`, the Activity in assay [3] was -0.351.
Turning to `COc1ccc2[nH]cc(CCOc3nc(N)c4ncn([C@@H]5O[C@H](CO)[C@@H](O)[C@H]5O)c4n3)c2c1`, the Activity in assay [3] was -0.951.
Regarding `CCNC(=O)[C@H]1O[C@@H](n2cnc3c(NC)ncnc32)[C@H](O)[C@@H]1O`, in assay [3], the Activity was -0.787.
Regarding `CCNC(=O)[C@H]1O[C@@H](n2cnc3c(NNC(=O)c4sccc4C)nc(Cl)nc32)[C@H](O)[C@@H]1O`, the Activity in assay [3] was -0.327.
Regarding `CCNC(=O)[C@H]1O[C@@H](n2cnc3c(N)nc(C#C[C@H](O)c4ccccc4)nc32)[C@H](O)[C@@H]1O`, the Activity in assay [3] stood at 0.
On to `Nc1nc(OCCc2cccs2)nc2c1ncn2[C@@H]1O[C@H](CO)[C@@H](O)[C@H]1O`, for which the Activity in assay [3] is -1.1.
As to `CCNC(=O)[C@H]1O[C@@H](n2cnc3c(Nc4ccc(OCC(=O)Nc5cc(OC)cc(OC)c5)cc4)ncnc32)[C@H](O)[C@@H]1O`, the Activity in assay [3] was 0.461.
On the same count and under the same terms, in the case of `Nc1nc(OCCc2c[nH]c3ccc(F)cc23)nc2c1ncn2[C@@H]1O[C@H](CO)[C@@H](O)[C@H]1O` it was -0.739; in that of `CCNC(=O)[C@H]1O[C@@H](n2cnc3c(N)nc(C#C[C@@H](O)c4ccccc4)nc32)[C@H](O)[C@@H]1O`, 1.04; in that of `Nc1ncnc2c1ncn2[C@@H]1O[C@H](C(=O)NC2CC2)[C@@H](O)[C@H]1O`, -0.233.
As to `Nc1nc(OCCc2c[nH]c3ccc(Br)cc23)nc2c1ncn2[C@@H]1O[C@H](CO)[C@@H](O)[C@H]1O`, the Activity in assay [3] was -0.416.
As to `CCNC(=O)[C@H]1O[C@@H](n2cnc3c(Nc4ccc(OCC(=O)Nc5ccc(OC)cc5)cc4)ncnc32)[C@H](O)[C@@H]1O`, the Activity in assay [3] came to 0.68.
The same measure, in the same setting: in the case of `CCNC(=O)[C@H]1O[C@@H](n2cnc3c(Nc4ccc(OCC(=O)Nc5ccncc5)cc4)ncnc32)[C@H](O)[C@@H]1O` it was 0.681; in that of `CCNC(=O)[C@H]1O[C@@H](n2cnc3c(Nc4ccc(OCC(=O)Nc5ccc(OC)cc5)cc4)nc(Cl)nc32)[C@H](O)[C@@H]1O`, -0.366.
Turning to `O=S(=O)(O)c1ccc(Nc2ncnc3c2ncn3[C@@H]2O[C@H](CO)[C@@H](O)[C@H]2O)cc1`, the Activity in assay [3] was -1.23.
As to `CCNC[C@H]1O[C@@H](n2cnc3c(NC(=N)N)ncnc32)[C@H](O)[C@@H]1O`, the Activity in assay [3] stood at 0.41.
Consider `Nc1nc(OCCc2c[nH]c3ccccc23)nc2c1ncn2[C@@H]1O[C@H](CO)[C@@H](O)[C@H]1O`, for which the Activity in assay [3] is -0.33.
Consider `CCNC(=O)[C@H]1O[C@@H](n2cnc3c(Nc4ccc(OCC(=O)NC5CCCCC5)cc4)ncnc32)[C@H](O)[C@@H]1O`, for which the Activity in assay [3] is -0.308.
Turning to `CCNc1nc(OCCc2c[nH]c3ccccc23)nc2c1ncn2[C@@H]1O[C@H](CO)[C@@H](O)[C@H]1O`, in assay [3], the Activity is -1.37.
For the compound `Nc1nc(OCCc2ccccc2)nc2c1ncn2[C@@H]1O[C@H](CO)[C@@H](O)[C@H]1O`, the Activity in assay [3] was -1.4.
The same measure, in the same setting: in the case of `Nc1nc(OCCc2cc[nH]c2)nc2c1ncn2[C@@H]1O[C@H](CO)[C@@H](O)[C@H]1O` it was -1.27.
Same read-out and setting: in the case of `CCNC(=O)[C@H]1O[C@@H](n2cnc3c(NNC(=O)c4ccc(C)s4)ncnc32)[C@H](O)[C@@H]1O` it was -0.232; in that of `CCCCC#Cc1nc(NC(C)C)c2ncn([C@@H]3O[C@H](CO)[C@@H](O)[C@H]3O)c2n1`, -1.62.
Consider `CC(C)(C)OC(=O)C1CCCN1C[C@@H](O)[C@H](Cc1ccccc1)NC(=O)[C@H](CC(N)=O)NC(=O)OCc1ccccc1` (some centres undefined), for which the Activity in assay [3] was -0.405.
Regarding `CCNC(=O)[C@H]1O[C@@H](n2cnc3c(Nc4ccc(OCC(=O)Nc5ccc(I)cc5C(F)(F)F)cc4)ncnc32)[C@H](O)[C@@H]1O`, the Activity in assay [3] worked out at 0.161.
Still for that read-out and setting: in the case of `CCNC(=O)[C@H]1O[C@@H](n2cnc3c(Nc4ccc(OCC(=O)Nc5ccccc5)cc4)ncnc32)[C@H](O)[C@@H]1O` it was 1.33.
Turning to `CCNc1nc(C#C[C@@H](O)c2ccccc2)nc2c1ncn2[C@@H]1O[C@H](CO)[C@@H](O)[C@H]1O`, in assay [3], the Activity stood at 0.517.
In the case of `CCNC(=O)[C@H]1O[C@@H](n2cnc3c(NNC(=O)c4cccs4)nc(Cl)nc32)[C@H](O)[C@@H]1O`, the Activity in assay [3] was -0.097.
Consider `CCNC(=O)[C@H]1O[C@@H](n2cnc3c(Nc4ccc(OCC(=O)Nc5ccc6c(c5)OCO6)cc4)ncnc32)[C@H](O)[C@@H]1O`, for which, in assay [3], the Activity stood at 0.64.
Turning to `Nc1nc(Cl)nc2c1ncn2[C@@H]1O[C@H](CO)[C@@H](O)[C@H]1O`, the Activity in assay [3] was -0.889.
`CCNC(=O)[C@H]1O[C@@H](n2cnc3c(N)nc(OCCc4c[nH]c5ccccc45)nc32)[C@H](O)[C@@H]1O`: the Activity in assay [3] was -0.849.
For `OC[C@H]1O[C@@H](n2cnc3c(NCc4ccccc4)ncnc32)[C@H](O)[C@@H]1O`, the Activity in assay [3] is -1.49.
Still for that read-out and setting: in the case of `CCNC(=O)[C@H]1O[C@@H](n2cnc3c(Nc4ccc(OCC(=O)Nc5ccc(F)cc5)cc4)ncnc32)[C@H](O)[C@@H]1O` it was 1.01.
In the case of `O=C(COc1ccc(Nc2nc(OCCc3c[nH]c4cc(Br)ccc34)nc3c2ncn3[C@@H]2O[C@H](CO)[C@@H](O)[C@H]2O)cc1)N1CCCC1`, the Activity at Adenosine receptor A2a [1] was 46%; in assay [3] it was -0.838. For the same compound, on Adenosine receptor A2b, the EC50 was found to be 965 nM. Further, the Ki on Adenosine receptor A1 was 420 nM.
On to `O=C(COc1ccc(Nc2nc(OCCc3c[nH]c4cc(Br)ccc34)nc3c2ncn3[C@@H]2O[C@H](CO)[C@@H](O)[C@H]2O)cc1)Nc1ccccc1`, for which the values for the inhibitory constant (Ki) on Adenosine receptor A2a [4] and at Adenosine receptor A1 were 1150 nM and 370 nM, respectively. Also, on Adenosine receptor A2b, the EC50 was determined as 143 nM. Also, the Activity in assay [3] was -0.0092.
Take `CCNC(=O)[C@H]1O[C@@H](n2cnc3c(Nc4ccc(OCC(=O)NCc5ccc(OC)cc5)cc4)ncnc32)[C@H](O)[C@@H]1O`: the Activity in assay [3] is -0.19.
`CCNc1nc(C#C[C@H](O)c2ccccc2)nc2c1ncn2[C@@H]1O[C@H](CO)[C@@H](O)[C@H]1O`: in assay [3], the Activity was -0.579.
As for `CCNC(=O)[C@H]1O[C@@H](n2cnc3c(Nc4ccc(OCC(=O)NC5CCCCC5)cc4)nc(Cl)nc32)[C@H](O)[C@@H]1O`, the Activity in assay [3] is -0.29.
